{"source": "paper PMC6061410", "about": "(Clinical Drug Investigation, 2018)", "tested_on": "healthy young and healthy elderly subjects", "test": "Safety and tolerability", "format": "in vivo, human", "conditions": "young", "how_it_was_run": "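Adverse events were recorded by system organ class and preferred term in the treated set. This was 84 healthy young or elderly subjects randomised 3:1 to oral drug or placebo over 14 days, across seven ascending dose groups with a safety review before each escalation. Changes were assessed against the last pre-dose baseline measurement.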", "data": [{"smiles": "C[C@@H](Oc1ccc(S(C)(=O)=O)cc1C(=O)N1C[C@@H]2C[C@]2(c2cc(C(F)(F)F)on2)C1)C(F)(F)F", "note": "[BI 425809]", "values": [{"measurement": "Gastrointestinal disorders", "setting": "part 1, 25 mg QD", "result": "3 (33.3) n (%)"}, {"measurement": "General disorders and administration site conditions", "setting": "part 1, 25 mg QD", "result": "0 (–) n (%)"}, {"measurement": "Headache", "setting": "part 1, 25 mg QD", "result": "3 (33.3) n (%)"}, {"measurement": "Infections and infestations", "setting": "part 1, 25 mg QD", "result": "2 (22.2) n (%)"}, {"measurement": "Insomnia", "setting": "part 1, 25 mg QD", "result": "0 (–) n (%)"}, {"measurement": "Musculoskeletal and connective tissue disorders", "setting": "part 1, 25 mg QD", "result": "0 (–) n (%)"}, {"measurement": "Nasopharyngitis", "setting": "part 1, 25 mg QD", "result": "2 (22.2) n (%)"}, {"measurement": "Nervous system disorder", "setting": "part 1, 25 mg QD", "result": "3 (33.3) n (%)"}, {"measurement": "Ocular discomfort", "setting": "part 1, 25 mg QD", "result": "0 (–) n (%)"}, {"measurement": "Psychiatric disorders", "setting": "part 1, 25 mg QD", "result": "1 (11.1) n (%)"}, {"measurement": "Subjects with AEs leading to study discontinuation", "setting": "part 1, 25 mg QD", "result": "0 (–) n (%)"}, {"measurement": "Subjects with investigator-defined drug-related AEs", "setting": "part 1, 25 mg QD", "result": "6 (66.7) n (%)"}, {"measurement": "Total with AEs", "setting": "part 1, 25 mg QD", "result": "7 (77.8) n (%)"}, {"measurement": "Vision blurred", "setting": "part 1, 25 mg QD", "result": "2 (22.2) n (%)"}, {"measurement": "Dizziness", "setting": "part 1, 50 mg QD", "result": "1 (11.1) n (%)"}, {"measurement": "Eye disorders", "setting": "part 1, 50 mg QD", "result": "3 (33.3) n (%)"}, {"measurement": "Gastrointestinal disorders", "setting": "part 1, 50 mg QD", "result": "0 (–) n (%)"}, {"measurement": "General disorders and administration site conditions", "setting": "part 1, 50 mg QD", "result": "2 (22.2) n (%)"}, {"measurement": "Headache", "setting": "part 1, 50 mg QD", "result": "3 (33.3) n (%)"}, {"measurement": "Infections and infestations", "setting": "part 1, 50 mg QD", "result": "1 (11.1) n (%)"}, {"measurement": "Insomnia", "setting": "part 1, 50 mg QD", "result": "0 (–) n (%)"}, {"measurement": "Musculoskeletal and connective tissue disorders", "setting": "part 1, 50 mg QD", "result": "1 (11.1) n (%)"}, {"measurement": "Nasopharyngitis", "setting": "part 1, 50 mg QD", "result": "0 (–) n (%)"}, {"measurement": "Nervous system disorder", "setting": "part 1, 50 mg QD", "result": "3 (33.3) n (%)"}, {"measurement": "Ocular discomfort", "setting": "part 1, 50 mg QD", "result": "0 (–) n (%)"}, {"measurement": "Psychiatric disorders", "setting": "part 1, 50 mg QD", "result": "0 (–) n (%)"}, {"measurement": "Subjects with AEs leading to study discontinuation", "setting": "part 1, 50 mg QD", "result": "0 (–) n (%)"}, {"measurement": "Subjects with investigator-defined drug-related AEs", "setting": "part 1, 50 mg QD", "result": "6 (66.7) n (%)"}, {"measurement": "Total with AEs", "setting": "part 1, 50 mg QD", "result": "6 (66.7) n (%)"}, {"measurement": "Vision blurred", "setting": "part 1, 50 mg QD", "result": "1 (11.1) n (%)"}, {"measurement": "Dizziness", "setting": "part 1, 75 mg BID", "result": "2 (22.2) n (%)"}, {"measurement": "Eye disorders", "setting": "part 1, 75 mg BID", "result": "2 (22.2) n (%)"}, {"measurement": "Gastrointestinal disorders", "setting": "part 1, 75 mg BID", "result": "0 (–) n (%)"}, {"measurement": "General disorders and administration site conditions", "setting": "part 1, 75 mg BID", "result": "1 (11.1) n (%)"}, {"measurement": "Headache", "setting": "part 1, 75 mg BID", "result": "0 (–) n (%)"}, {"measurement": "Infections and infestations", "setting": "part 1, 75 mg BID", "result": "0 (–) n (%)"}, {"measurement": "Insomnia", "setting": "part 1, 75 mg BID", "result": "3 (33.3) n (%)"}, {"measurement": "Musculoskeletal and connective tissue disorders", "setting": "part 1, 75 mg BID", "result": "0 (–) n (%)"}, {"measurement": "Nasopharyngitis", "setting": "part 1, 75 mg BID", "result": "0 (–) n (%)"}, {"measurement": "Nervous system disorder", "setting": "part 1, 75 mg BID", "result": "2 (22.2) n (%)"}, {"measurement": "Ocular discomfort", "setting": "part 1, 75 mg BID", "result": "2 (22.2) n (%)"}, {"measurement": "Psychiatric disorders", "setting": "part 1, 75 mg BID", "result": "3 (33.3) n (%)"}, {"measurement": "Subjects with AEs leading to study discontinuation", "setting": "part 1, 75 mg BID", "result": "0 (–) n (%)"}, {"measurement": "Subjects with investigator-defined drug-related AEs", "setting": "part 1, 75 mg BID", "result": "6 (66.7) n (%)"}, {"measurement": "Total with AEs", "setting": "part 1, 75 mg BID", "result": "6 (66.7) n (%)"}, {"measurement": "Vision blurred", "setting": "part 1, 75 mg BID", "result": "0 (–) n (%)"}, {"measurement": "Dizziness", "setting": "part 1, 75 mg QD", "result": "3 (33.3) n (%)"}, {"measurement": "Eye disorders", "setting": "part 1, 75 mg QD", "result": "0 (–) n (%)"}, {"measurement": "Fatigue", "setting": "part 1, 75 mg QD", "result": "1 (11.1) n (%)"}, {"measurement": "Gastrointestinal disorders", "setting": "part 1, 75 mg QD", "result": "2 (22.2) n (%)"}, {"measurement": "General disorders and administration site conditions", "setting": "part 1, 75 mg QD", "result": "1 (11.1) n (%)"}, {"measurement": "Headache", "setting": "part 1, 75 mg QD", "result": "4 (44.4) n (%)"}, {"measurement": "Infections and infestations", "setting": "part 1, 75 mg QD", "result": "1 (11.1) n (%)"}, {"measurement": "Insomnia", "setting": "part 1, 75 mg QD", "result": "0 (–) n (%)"}, {"measurement": "Musculoskeletal and connective tissue disorders", "setting": "part 1, 75 mg QD", "result": "1 (11.1) n (%)"}, {"measurement": "Nasopharyngitis", "setting": "part 1, 75 mg QD", "result": "1 (11.1) n (%)"}, {"measurement": "Nervous system disorder", "setting": "part 1, 75 mg QD", "result": "5 (55.6) n (%)"}, {"measurement": "Ocular discomfort", "setting": "part 1, 75 mg QD", "result": "0 (–) n (%)"}, {"measurement": "Psychiatric disorders", "setting": "part 1, 75 mg QD", "result": "0 (–) n (%)"}, {"measurement": "Subjects with AEs leading to study discontinuation", "setting": "part 1, 75 mg QD", "result": "0 (–) n (%)"}, {"measurement": "Subjects with investigator-defined drug-related AEs", "setting": "part 1, 75 mg QD", "result": "5 (55.6) n (%)"}, {"measurement": "Total with AEs", "setting": "part 1, 75 mg QD", "result": "6 (66.7) n (%)"}, {"measurement": "Vision blurred", "setting": "part 1, 75 mg QD", "result": "0 (–) n (%)"}, {"measurement": "Dizziness", "setting": "part 1, Total BI n = 45", "result": "7 (15.6) n (%)"}, {"measurement": "Eye disorders", "setting": "part 1, Total BI n = 45", "result": "7 (15.6) n (%)"}, {"measurement": "Fatigue", "setting": "part 1, Total BI n = 45", "result": "1 (2.2) n (%)"}, {"measurement": "Gastrointestinal disorders", "setting": "part 1, Total BI n = 45", "result": "5 (11.1) n (%)"}, {"measurement": "General disorders and administration site conditions", "setting": "part 1, Total BI n = 45", "result": "4 (8.9) n (%)"}, {"measurement": "Headache", "setting": "part 1, Total BI n = 45", "result": "13 (28.9) n (%)"}, {"measurement": "Infections and infestations", "setting": "part 1, Total BI n = 45", "result": "5 (11.1) n (%)"}, {"measurement": "Insomnia", "setting": "part 1, Total BI n = 45", "result": "3 (6.7) n (%)"}, {"measurement": "Musculoskeletal and connective tissue disorders", "setting": "part 1, Total BI n = 45", "result": "3 (6.7) n (%)"}, {"measurement": "Nasopharyngitis", "setting": "part 1, Total BI n = 45", "result": "3 (6.7) n (%)"}, {"measurement": "Nervous system disorder", "setting": "part 1, Total BI n = 45", "result": "17 (37.8) n (%)"}, {"measurement": "Ocular discomfort", "setting": "part 1, Total BI n = 45", "result": "2 (4.4) n (%)"}, {"measurement": "Psychiatric disorders", "setting": "part 1, Total BI n = 45", "result": "4 (8.9) n (%)"}, {"measurement": "Subjects with AEs leading to study discontinuation", "setting": "part 1, Total BI n = 45", "result": "0 (–) n (%)"}, {"measurement": "Subjects with investigator-defined drug-related AEs", "setting": "part 1, Total BI n = 45", "result": "27 (60.0) n (%)"}, {"measurement": "Total with AEs", "setting": "part 1, Total BI n = 45", "result": "30 (66.7) n (%)"}, {"measurement": "Vision blurred", "setting": "part 1, Total BI n = 45", "result": "3 (6.7) n (%)"}, {"measurement": "Eye disorders", "setting": "parts 1 and 2, BI n = 57", "result": "7 (12.3) n (%)"}, {"measurement": "Gastrointestinal disorders", "setting": "parts 1 and 2, BI n = 57", "result": "5 (8.8) n (%)"}, {"measurement": "General disorders and administration site conditions", "setting": "parts 1 and 2, BI n = 57", "result": "4 (7.0) n (%)"}, {"measurement": "Infections and infestations", "setting": "parts 1 and 2, BI n = 57", "result": "6 (10.5) n (%)"}, {"measurement": "Musculoskeletal and connective tissue disorders", "setting": "parts 1 and 2, BI n = 57", "result": "3 (5.3) n (%)"}, {"measurement": "Nervous system disorder", "setting": "parts 1 and 2, BI n = 57", "result": "18 (31.6) n (%)"}, {"measurement": "Psychiatric disorders", "setting": "parts 1 and 2, BI n = 57", "result": "4 (7.0) n (%)"}, {"measurement": "Subjects with AEs leading to study discontinuation", "setting": "parts 1 and 2, BI n = 57", "result": "0 (–) n (%)"}, {"measurement": "Subjects with investigator-defined drug-related AEs", "setting": "parts 1 and 2, BI n = 57", "result": "27 (47.4) n (%)"}, {"measurement": "Total with AEs", "setting": "parts 1 and 2, BI n = 57", "result": "32 (56.1) n (%)"}]}]}
